Legend:
Plasmodium vivax [1] = assay: Antimalarial activity against liver stage Plasmodium vivax schizont infected in human hepatocytes preincubated for 5 to 10 days followed by compound addition and measured after 12 days post infection by immunofluorescence staining based assay; assay type: functional, organism-based; conditions: hepatocyte
Procedure, shortened: (§1)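 Primary human hepatocytes seeded at 18 000 per collagen-coated well. Two days later, infected with sporozoites from mosquitoes fed P. vivax patient blood (Cambodia) 18 days earlier; a different isolate was used per experiment. Radical-cure mode: treated days 5–7 post-infection. Day 12: fixed, anti-PvUIS4 immunofluorescence, high-content imaging. Nigericin and 0.1% DMSO controls. Duplicate wells; two independent experiments.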

[2] = Selectivity index, ratio of CC50 for primary human hepatocytes to EC50 for liver stage Plasmodium vivax schizont infected in human hepatocytes; assay type: toxicity, cell-based; conditions: read-out: Ratio CC50/EC50
[3] = Cytotoxicity against human HepG2 cells incubated for 72 hrs by Hoechst 33342 staining based assay; assay type: toxicity, cell-based
Procedure, shortened: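 HepG2 cells, 2000 per collagen-coated well, treated the following day by pin transfer from a 12-point 1:3 dilution series (1000× DMSO stocks). Puromycin positive control; 0.1% v/v DMSO negative. After 72 h: fixed, Hoechst 33342 nuclear stain, high-content imaging. CC50 fitted per run from duplicate wells; three independent experiments.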

[4] = Selectivity index, ratio of CC50 for human HepG2 cells to EC50 for asexual blood stage Plasmodium falciparum W2; assay type: toxicity; conditions: read-out: Ratio CC50/EC50
Plasmodium falciparum = assay: Antimalarial activity against asexual blood stage Plasmodium falciparum W2 incubated for 72 hrs by Hoechst 33342 staining based assay; assay type: functional, organism-based
Procedure, shortened: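 P. falciparum W2 ring stages plated at 2% parasitemia and 0.75% hematocrit. Cells allowed to settle, then dosed by pin transfer from a 12-point 1:3 dilution series made from 1000× DMSO stocks. Artemisinin was the positive control and 0.1% v/v DMSO the negative. After 72 h: fixed, Hoechst 33342 DNA stain, high-content imaging. EC50 fitted per run from duplicate wells; three independent experiments.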

Plasmodium vivax [5] = assay: Antimalarial activity against liver stage Plasmodium vivax hypnozoite infected in human hepatocytes preincubated for 5 to 10 days followed by compound addition and measured after 12 days post infection by immunofluorescence staining based assay; assay type: functional, organism-based; conditions: hepatocyte; procedure, shortened: as §1
[6] = Cytotoxicity against human primary hepatocytes; assay type: toxicity, cell-based, Hepatocyte
Procedure, shortened: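 Host primary human hepatocytes (18 000 per collagen-coated well) in the P. vivax liver-stage radical-cure cultures. Compound given days 5–7 post-infection from a 12-point 1:3 dilution series; fixed at day 12 and imaged by high-content imaging. 0.1% DMSO negative control. CC50 fitted per run from duplicate wells; two independent experiments.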

[7] = Selectivity index, ratio of CC50 for primary human hepatocytes to EC50 for liver stage Plasmodium vivax hypnozoite infected in human hepatocytes; assay type: toxicity, cell-based; conditions: read-out: Ratio CC50/EC50

## CC1=CC[C@@]23COC(=O)[C@@H](O)[C@H](C)CCOC(=O)/C=C/C=C\C(=O)O[C@@H]4C[C@@H](O[C@@H]2C1)[C@@]1(CO1)[C@]43C
Plasmodium vivax [1]
  EC50: 4.07 nM
  pEC50: 8.39
[2]
  selectivity ratio: 77.7
[3]; read-out: CC50
  CC50 at 72 h: 3.55 nM
[3]; read-out: pCC50 (converted)
  CC50 at 72 h: 3.55 nM
[4]
  selectivity ratio: 7.95
Plasmodium falciparum
  EC50: 0.45 nM
  pEC50: 9.35
Plasmodium vivax [5]
  EC50: 30.9 nM
  pEC50: 7.51
[6]; read-out: CC50
  CC50: 316 nM
[6]; read-out: pCC50 (converted)
  CC50: 316 nM
[7]
  selectivity ratio: 10.1

## CC1=C[C@H]2O[C@@H]3C[C@@H](O)[C@](C)([C@@]2(CO)CC1)[C@@]31CO1
Plasmodium vivax [1]
  EC50: > 10000 nM
  pEC50: < 5
Plasmodium falciparum
  EC50: > 4370 nM
  pEC50: < 5.36
Plasmodium vivax [5]
  EC50: > 3310 nM
  pEC50: < 5.48

## CC(=O)OC[C@]12CCC(C)=C[C@H]1O[C@@H]1[C@H](O)[C@@H](OC(C)=O)[C@@]2(C)[C@]12CO2 (single isomer, unassigned)
Plasmodium vivax [1]
  pEC50: 7.87
[2]
  selectivity ratio: 28.7
[4]
  selectivity ratio: 4.43
Plasmodium falciparum
  pEC50: 8.21
Plasmodium vivax [5]
  pEC50: 7.44
[7]
  selectivity ratio: 10.7

## CO[C@@H]1C[C@@H](C[C@H]2CC[C@H](C)[C@H]([C@@H](C)C(=O)O)O2)O[C@]2(O[C@](C)([C@H]3CC[C@@](C)([C@@H]4O[C@@H]([C@H]5O[C@@](O)(CO)[C@H](C)C[C@@H]5C)C[C@@H]4C)O3)C[C@H]2C)[C@@H]1C [NIGERICIN]
[2]
  selectivity ratio: > 38.9
[6]; read-out: pCC50 (converted)
  CC50: 200 nM
[7]
  selectivity ratio: > 16.3

## COc1ccc(C[C@H](N)C(=O)N[C@H]2[C@@H](O)[C@H](n3cnc4c(N(C)C)ncnc43)O[C@@H]2CO)cc1 [PUROMYCIN]
[2]
  selectivity ratio: < 1
[7]
  selectivity ratio: 2.25

From ChEMBL document CHEMBL5357032, “In Vitro Antimalarial Activity of Trichothecenes against Liver and Blood Stages of Plasmodium Species” (J Nat Prod, 2024)
